# Reference: paper PMC10357458 (ACS Omega, 2023)
# Test system: CAIX-positive SK-RC-52 cells
# Assay: Cellular binding, flow cytometry and confocal microscopy on CAIX-positive cells
# Assay type: cell-based, human
# Conditions: fluorescent derivatives, 100 nM, 30 min
# Summary of the method: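 SK-RC-52 human renal carcinoma cells were grown in RPMI with 10% FCS and 1% antibiotic-antimycotic at 37 °C, 5% CO₂, and split 1:6 with 0.05% trypsin-EDTA. For confocal imaging, cells were seeded at 10^4 per chamber well in RPMI with 10% FBS and 10 mM HEPES, then grown overnight. Fluorescein-labelled test compounds were imaged with DAPI-stained nuclei. Acetazolamide-fluorescein was the positive control and untargeted fluorescein the negative control.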
compound,measurement,value
"CC(=O)Nc1nnc(S(N)(=O)=O)s1 [AAZ, acetazolamide]",binding to CAIX on the surface of SK-RC-52 cells,accumulated on the surface
